Source: PubChem BioAssay
In the library only some 3.9% were active in any assay of this set; here they are far more common.
M1 antag = blocks human M1 muscarinic receptor. CHO-K1 hM1, Fluo-8 calcium fluorescence, ACh EC80 antagonist. inhibition, % at 3 µM. actives 1.3% (n = 360,000). AID 588852;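 active means percent inhibition above its own plate's cutoff, namely the mean of that plate's compound wells plus 3 SD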;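 further: peak over basal fluorescence ratio during 140 s after agonist addition; 0% = ACh EC80 plus DMSO and 100% = DMSO alone without agonist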
Target sequence (P11229 whole entry, looked up): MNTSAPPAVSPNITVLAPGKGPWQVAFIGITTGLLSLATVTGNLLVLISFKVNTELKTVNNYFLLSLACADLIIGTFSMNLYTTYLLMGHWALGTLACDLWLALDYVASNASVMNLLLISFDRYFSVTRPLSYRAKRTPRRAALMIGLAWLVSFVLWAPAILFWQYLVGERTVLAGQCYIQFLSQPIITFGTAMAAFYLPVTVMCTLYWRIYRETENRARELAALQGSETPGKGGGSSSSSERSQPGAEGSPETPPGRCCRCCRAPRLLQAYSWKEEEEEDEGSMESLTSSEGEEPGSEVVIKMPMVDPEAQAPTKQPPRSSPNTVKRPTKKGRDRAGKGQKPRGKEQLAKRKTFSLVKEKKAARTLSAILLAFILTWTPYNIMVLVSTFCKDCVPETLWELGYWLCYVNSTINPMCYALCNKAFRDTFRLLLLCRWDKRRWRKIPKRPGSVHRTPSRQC
TAAR1 antagonist = antagonists of human TAAR1; Q96RJ0; CHO RD-HGA16 TAAR1, Fluo-8 calcium fluorescence, antagonist; inhibition, % at 3 µM; actives 1.5% (n = 360,000);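 active means inhibition above a per-plate cutoff, the mean inhibition of test compounds on that plate plus 3 SD, cut at about 49% in these data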;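 further: 0% = DMSO plus EC80 beta-PEA response and 100% = DMSO alone without agonist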
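Assay system: RD-HGA16 CHO cells with stable hTAAR1 and Gα16 / Reagent: EC80 β-phenethylamine stimulus / Doses: 3 µM, single point / Timing: dye loading 75 min at 37 °C, then 30 min room temperature / Measured by: Fluo-8 intracellular calcium dye fluorescence, real-time kinetic reads / Controls: vehicle wells and EC80 agonist wells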
HTR2A ag = agonists of mouse serotonin 5-HT2A receptor (HTR2A) | P35363 | CHO-K1 mHTR2A beta-arrestin complementation, luminescence; percent of 30 µM serotonin response | activation, % at 7.6 µM | actives 0.66% (n = 360,000) | AID 624169;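 active means activation above a run cutoff, the mean activation of all tested compounds plus 3 SD, cut at about 14% in these data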;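 further: 0% = plate median of compound wells and 100% = 30 µM serotonin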
CHRM1 PAM = human CHRM1 positive allosteric modulation. P11229. actives 0.088% (n = 360,000). AID 588819. activation, % at 3 µM. CHO-K1 hM1, Fluo-8 calcium fluorescence, ACh EC20; 0% = ACh EC20, 100% = maximal ACh; in the data active means activation above about 19%, passing the limit was not always enough
TAAR1 ag = human TAAR1 agonism; AID 624467; Q96RJ0; CHO RD-HGA16 TAAR1, Fluo-8 calcium fluorescence; vehicle wells 0%, saturating PEA agonist 100%; actives 0.99% (n = 360,000); activation, % at 3 µM;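 active means activation above the mean activation of all test compounds in the run plus 3 SD, cut at about 38% in these data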
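Assay system: CHO-derived RD-HGA16 cells with stable Gα16 and human TAAR1; timing: 17-24 h seeding, 75 min 37 °C dye, 30 min RT; read-out: % activation from peak over basal fluorescence ratio, DMSO-to-PEA scaled; measured by: kinetic Fluo-8 calcium fluorescence; benchmarks: low control DMSO, high control PEA (EC100); doses: 3 µM single concentration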
CHRM1 agonist = activates human CHRM1 receptor; actives 0.33% (n = 360,000); activation, % at 3 µM; CHO-K1 hM1, Fluo-8 calcium fluorescence, agonist mode; 0% DMSO, 100% acetylcholine EC100; P11229; AID 588814;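 active means activation above the run's mean compound activation plus 3 SD, cut at about 16% in these data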;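 further: peak over basal fluorescence ratio within a 140 s kinetic read after compound addition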
OPRM1 ag = activates human mu opioid receptor in HTR2A counterscreen; shares compounds with HTR2A ag; U2OS OPRM1 beta-arrestin PathHunter, luminescence; DMSO 0%, DAMGO 9.3 µM 100%; activation, % at 9.3 µM; actives 5.3% (n = 2,300); AID 624380;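 active means mean activation above the mean of DMSO-only wells plus 3 SD, cut at about 0.5% in these data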
HTR2A ag conf = confirmation of mouse HTR2A serotonin receptor agonists; shares compounds with HTR2A ag; CHO-K1 PathHunter beta-arrestin recruitment, luminescence; DMSO 0%, 30 µM serotonin 100%; activation, % at 7.6 µM; actives 19% (n = 2,300);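 active means mean activation across triplicates above the hit threshold derived in the original primary screen, cut at about 15% in these data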
TAAR1 nonsel count = nonselective antagonism, TAAR1 counter-screen; inhibition, % at 3 µM; counterscreen cell line, calcium fluorescence, antagonist mode; actives 77% (n = 2,400); shares compounds with TAAR1 antagonist; in the data active means inhibition above about 22%;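 further: CHO-Ga16 host cells stimulated with ATP at an EC80 level; 0% = agonist EC80 plus vehicle and 100% = vehicle without agonist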
TAAR1 antag conf = confirmation of human TAAR1 antagonists; shares compounds with TAAR1 antagonist; AID 651785; actives 40% (n = 2,400); TAAR1-expressing cells, fluorescence antagonist read-out; inhibition, % at 3 µM; in the data active means inhibition above about 49%;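 further: CHO-Ga16 host cells challenged with agonist PEA near its EC80; 0% = agonist at EC80 plus vehicle and 100% = vehicle with no agonist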
Ga16 ag counter-1 = nonselective Ga16 agonist in TAAR1 antagonist counter-screen; shares compounds with TAAR1 antagonist; Ga16-expressing cells, calcium fluorescence, agonist counterscreen; activation, % at 3 µM; actives 18% (n = 2,400); in the data active means activation above about 12%;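 further: 0% = vehicle wells and 100% = saturating stimulus response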
TAAR1 ag counter = activates human TAAR1 in antagonist counter-screen; shares compounds with TAAR1 antagonist; actives 2% (n = 2,400); hTAAR1 cell line, fluorescence activation, agonist mode; activation, % at 3 µM; AID 651955; in the data active means activation above about 37%;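 further: CHO cells stably expressing TAAR1 with calcium dye readout; 0% = DMSO vehicle and 100% = full agonist response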
TAAR1 ag conf = confirmation of human TAAR1 agonists; shares compounds with TAAR1 ag; CHO RD-HGA16 TAAR1, Fluo-8 calcium fluorescence; scaled: DMSO 0%, maximal phenethylamine 100%; activation, % at 3 µM; actives 82% (n = 2,400); AID 651783;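 active means activation above a cutoff set at the run's mean compound activation plus 3 SD, cut at about 39% in these data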
Ga16 ag counter-2 = nonselective agonism, TAAR1 counter-screen; shares compounds with TAAR1 ag; CHO-Ga16 parental, Fluo-8 calcium fluorescence; normalized to maximal ATP response, DMSO zero; activation, % at 3 µM; actives 50% (n = 2,400);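 active means activation above the run cutoff, the mean activation over all tested wells plus 3 SD, cut at about 12% in these data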;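 further: 0% = DMSO wells and 100% = maximal ATP response on the peak over basal ratio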
TAAR1 desens = human TAAR1 agonist that also desensitizes the receptor | shares compounds with TAAR1 ag | CHO RD-HGA16 hTAAR1, Fluo-8 calcium, beta-PEA response inhibition | inhibition, % at 3 µM | actives 46% (n = 2,400);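 active means inhibition above the run cutoff, the mean inhibition of all test compounds plus 3 SD, cut at about 49% in these data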;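 further: beta-PEA stimulus applied at its EC80; loss of beta-PEA calcium signal after compound pretreatment read as receptor desensitization; 0% = DMSO with beta-PEA at EC80 and 100% = DMSO alone without agonist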
Ga16 nonsel ant = nonselective Ga16 antagonist in TAAR1 agonist counter-screen | shares compounds with TAAR1 ag | CHO-Ga16 ATP-induced calcium, Fluo-8 fluorescence | inhibition, % at 3 µM | actives 39% (n = 2,400);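 active means inhibition above the plate's mean compound inhibition plus 3 SD, computed per plate, cut at about 22% in these data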;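 further: 0% = EC80 ATP with DMSO and 100% = DMSO wells without ATP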
Numbers without * were called inactive; ! = not active in a repeat.

Screening Cc1nc2cc(OC(=O)N(C)Cc3cccc(-c4ccncc4)c3)ccc2s1 returned HTR2A ag 20*, OPRM1 ag 0 and HTR2A ag conf -4.
COC1CC2C=C(C)C=CC=CC(=O)NC(c3ccccc3)CC=CCCC(O)CC(=O)C2=C1O (configuration not stated) was read as M1 antag 56*, TAAR1 antagonist 84*, HTR2A ag 21*, CHRM1 PAM -18, TAAR1 ag 7, CHRM1 agonist 12, OPRM1 ag 6.0* and HTR2A ag conf 19*.
Screening CCCCCSc1cc(OC)c(CCN)cc1OC returned M1 antag -10, TAAR1 antagonist 2, HTR2A ag 30*, CHRM1 PAM -8, TAAR1 ag 41*, CHRM1 agonist 13, OPRM1 ag 0 and HTR2A ag conf 13.
CCCCCCCSc1cc(OC)c(CCN(C)C)cc1OC was read as M1 antag 33, TAAR1 antagonist 14, HTR2A ag 34*, CHRM1 PAM -13, TAAR1 ag 22, CHRM1 agonist 6, OPRM1 ag 0 and HTR2A ag conf 17*.
`CC12CCC3C(CC=C4CC5(CCC43C)OCCO5)C1CCC2=O` (configuration not stated) gave M1 antag -14, TAAR1 antagonist -23, HTR2A ag 2, CHRM1 PAM 11, TAAR1 ag 3 and CHRM1 agonist -4.
Screening Cc1nc2ccccc2c(=O)n1-c1cc(F)ccc1F returned M1 antag -4, TAAR1 antagonist -20, HTR2A ag 0, CHRM1 PAM 7, TAAR1 ag 2 and CHRM1 agonist -5.
CC(C)CCC1(CN2CCCC2=O)C(=O)NC(=O)NC1=O was read as M1 antag -3, TAAR1 antagonist 2, HTR2A ag 2, CHRM1 PAM 6, TAAR1 ag -1 and CHRM1 agonist -3.
CN(Cc1cccc(-c2ccncc2)c1)C(=O)Oc1ccccc1Cl was read as HTR2A ag -4.
Cc1nc2ccccc2c(=O)n1-c1cccc(C(F)(F)F)c1 was read as M1 antag 6, TAAR1 antagonist -12, HTR2A ag 0, CHRM1 PAM -2, TAAR1 ag 5 and CHRM1 agonist -5.
COc1cc(CC(C)N)c(OC)cc1I (configuration not stated) was read as M1 antag -33, TAAR1 antagonist -10, HTR2A ag 70*, CHRM1 PAM 6, TAAR1 ag 40*!, CHRM1 agonist 9, OPRM1 ag 0, HTR2A ag conf 39*, TAAR1 ag conf 39*, Ga16 ag counter-2 0, TAAR1 desens 15 and Ga16 nonsel ant 12.
Screening Cc1c(C(=O)N2CCC3(CC2)OCCO3)sc2ncnc(N3CCN(c4ccccn4)CC3)c12 returned M1 antag 28, TAAR1 antagonist 61*, HTR2A ag 0, CHRM1 PAM -12, TAAR1 ag 23, CHRM1 agonist -6, TAAR1 nonsel count 28*, TAAR1 antag conf 50*, Ga16 ag counter-1 8 and TAAR1 ag counter 7.
Screening CN1C[C@H](CO)C[C@@H]2c3cccc4[nH]cc(c34)C[C@H]21 returned M1 antag -5, TAAR1 antagonist 1, HTR2A ag 23*, CHRM1 PAM 1, TAAR1 ag 42*, CHRM1 agonist -10, OPRM1 ag 0, HTR2A ag conf 113*, TAAR1 ag conf 57*, Ga16 ag counter-2 0, TAAR1 desens 20 and Ga16 nonsel ant -4.
For C[C@H](N)CN1CCc2ccc(Br)cc21 the results were M1 antag -24, TAAR1 antagonist 6, HTR2A ag 49*, CHRM1 PAM 0, TAAR1 ag 8, CHRM1 agonist -5, OPRM1 ag -1 and HTR2A ag conf 36*.
For CN(Cc1cccc(-c2ccncc2)c1)C(=O)Oc1ccccc1Cc1ccccc1 the results were HTR2A ag -1.
CCOP(=O)(OCC)C(O)c1ccccc1 (configuration not stated) was read as M1 antag -4, TAAR1 antagonist -4, HTR2A ag 16*, CHRM1 PAM 4, TAAR1 ag 2, CHRM1 agonist 0, OPRM1 ag -1 and HTR2A ag conf -5.
`Clc1cccc(CNCCc2c[nH]c3ccccc23)c1` gave M1 antag -11, TAAR1 antagonist 9, HTR2A ag 42*, CHRM1 PAM 10, TAAR1 ag 14, CHRM1 agonist 0, OPRM1 ag 0 and HTR2A ag conf 19*.
